Results published in ChEMBL document CHEMBL1955815, “The synthesis of ethacrynic acid thiazole derivatives as glutathione S-transferase pi inhibitors” (2012).

The molecules below were run on HL-60 (assay: Growth inhibition of human HL60 cells after 72 hrs by trypan blue staining). Settings: HL-60, 72 h.
Type: functional
Outline: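 HL-60 cells kept in RPMI-1640 with 10% heat-inactivated FBS, penicillin/streptomycin and L-glutamine at 37 °C, 5% CO2. Seeded at 4×10^4/mL in 24-well plates and exposed to a range of concentrations for 72 h. Trypan blue-positive and -negative cells were both counted. Inhibition = (1−Nt/Nc)×100%, and GI50 is the concentration giving half-maximal growth inhibition versus untreated cells.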

Structure (SMILES)	GI50
C=C(C)C(=O)c1ccc(OCc2nc(-c3ccccc3)cs2)c(C)c1C	3400 nM
C=C(C)C(=O)c1ccc(OCc2nc(-c3ccccc3)cs2)cc1Cl	6400 nM
C=C(C)C(=O)c1ccc(OCc2nc(-c3ccccc3)cs2)cc1C	4700 nM
C=C(CC)C(=O)c1ccc(OCc2nc(-c3ccc([N+](=O)[O-])cc3)cs2)c(C)c1C	3600 nM
C=C(CC)C(=O)c1ccc(OCc2nc(-c3ccc4ccccc4c3)cs2)c(C)c1C	2000 nM
C=C(CC)C(=O)c1ccc(OCc2nc(-c3ccc(C(F)(F)F)cc3)cs2)c(C)c1C	1500 nM
C=C(C)C(=O)c1ccc(OCc2nc(-c3ccc([N+](=O)[O-])cc3)cs2)c(C)c1C	5100 nM
C=C(C)C(=O)c1ccc(OCc2nc(-c3ccc4ccccc4c3)cs2)c(C)c1C	2300 nM
C=C(C)C(=O)c1ccc(OCc2nc(-c3ccc(C(F)(F)F)cc3)cs2)c(C)c1C	3100 nM
C=C(CC)C(=O)c1ccc(OCc2nc(-c3ccc([N+](=O)[O-])cc3)cs2)cc1Cl	800 nM
C=C(CC)C(=O)c1ccc(OCc2nc(-c3ccc4ccccc4c3)cs2)cc1Cl	900 nM
C=C(CC)C(=O)c1ccc(OCc2nc(-c3ccc(C(F)(F)F)cc3)cs2)cc1Cl	2000 nM
C=C(C)C(=O)c1ccc(OCc2nc(-c3ccc([N+](=O)[O-])cc3)cs2)cc1Cl	5900 nM
C=C(C)C(=O)c1ccc(OCc2nc(-c3ccc4ccccc4c3)cs2)cc1Cl	2900 nM
C=C(C)C(=O)c1ccc(OCc2nc(-c3ccc(C(F)(F)F)cc3)cs2)cc1Cl	1400 nM
C=C(CC)C(=O)c1ccc(OCc2nc(-c3ccc([N+](=O)[O-])cc3)cs2)c(Cl)c1Cl	1000 nM
C=C(CC)C(=O)c1ccc(OCc2nc(-c3ccc4ccccc4c3)cs2)c(Cl)c1Cl	3600 nM
C=C(CC)C(=O)c1ccc(OCc2nc(-c3ccc(C(F)(F)F)cc3)cs2)c(Cl)c1Cl	1600 nM
C=C(CC)C(=O)c1ccc(OCC(=O)O)c(Cl)c1Cl [ETHACRYNIC ACID]	44200 nM
